Experimental data published in ChEMBL document CHEMBL1795311, “Synthesis, antiproliferative activity, and mechanism of action of a series of 2-{[(2E)-3-phenylprop-2-enoyl]amino}benzamides” (Eur J Med Chem, 2011).
One block for each compound: values may come before it.

Key:
[1] = test system: K562; assay: Antiproliferative activity against human K562 cells at 10 uM after 48 hrs by trypan blue assay; assay type: functional; settings: K562, 48 h, read-out: GI
[2] = test system: K562; assay: Growth inhibition of human K562 cells after 48 hrs by trypan blue assay; assay type: functional, cell-based; settings: K562, 48 h
[3] = test system: SN12C; assay: Growth inhibition of human SN12C cells after 48 hrs by SRB assay; assay type: functional
Outline: (§1)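 Run by the NCI Developmental Therapeutics Program: cells in RPMI 1640 with 5% FBS and 2 mM L-glutamine, plated at 5000–40,000 cells/well and grown 24 h before dosing. Drug (DMSO stock) given at five concentrations for 48 h at 37 °C, 5% CO2. Adherent cells fixed with cold TCA, stained with 0.4% SRB and read at 515 nm. GI50, TGI and LC50 taken from the time-zero, control and treated absorbances.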

[4] = test system: A498; assay: Growth inhibition of human A498 cells after 48 hrs by SRB assay; assay type: functional; settings: A498, 48 h
Outline: (§2)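 NCI DTP panel cells grown in RPMI 1640 with 5% FBS and 2 mM L-glutamine, preincubated 24 h, then given five concentrations (10-fold or ½-log dilutions from DMSO stock) for 48 h at 37 °C. Cells fixed with TCA, stained with SRB, absorbance read at 515 nm, with time-zero plates as reference.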

[5] = test system: U-251; assay: Growth inhibition of human U251 cells after 48 hrs by SRB assay; assay type: functional; settings: U-251, 48 h; outline: as §1
[6] = test system: 786-0; assay: Growth inhibition of human 786-0 cells after 48 hrs by SRB assay; assay type: functional; settings: 786-0, 48 h; outline: as §2
[7] = test system: BT-549; assay: Growth inhibition of human BT549 cells after 48 hrs by SRB assay; assay type: functional; settings: BT-549, 48 h; outline: as §2
[8] = test system: COLO 205; assay: Growth inhibition of human COLO205 cells after 48 hrs by SRB assay; assay type: functional; settings: COLO 205, 48 h; outline: as §2
[9] = test system: SK-OV-3; assay: Growth inhibition of human SKOV3 cells after 48 hrs by SRB assay; assay type: functional; settings: SK-OV-3, 48 h; outline: as §1
[10] = test system: UACC-62; assay: Growth inhibition of human UACC62 cells after 48 hrs by SRB assay; assay type: functional; settings: UACC-62, 48 h; outline: as §1
[11] = test system: RXF 393; assay: Growth inhibition of human RXF393 cells after 48 hrs by SRB assay; assay type: functional; settings: RXF 393, 48 h; outline: as §2
[12] = test system: Malme-3M; assay: Growth inhibition of human MALME-3M cells after 48 hrs by SRB assay; assay type: functional; outline: as §2
[13] = test system: SK-MEL-5; assay: Growth inhibition of human SK-MEL-5 cells after 48 hrs by SRB assay; assay type: functional; settings: SK-MEL-5, 48 h; outline: as §1
[14] = test system: SW-620; assay: Growth inhibition of human SW620 cells after 48 hrs by SRB assay; assay type: functional; settings: SW-620, 48 h; outline: as §1
[15] = test system: SK-MEL-28; assay: Growth inhibition of human SK-MEL-28 cells after 48 hrs by SRB assay; assay type: functional; settings: SK-MEL-28, 48 h; outline: as §1
[16] = test system: HOP-92; assay: Growth inhibition of human HOP92 cells after 48 hrs by SRB assay; assay type: functional; settings: HOP-92, 48 h; outline: as §2
[17] = test system: OVCAR-5; assay: Growth inhibition of human OVCAR5 cells after 48 hrs by SRB assay; assay type: functional; settings: OVCAR-5, 48 h; outline: as §2
[18] = test system: SNB-75; assay: Growth inhibition of human SNB75 cells after 48 hrs by SRB assay; assay type: functional; settings: SNB-75, 48 h; outline: as §1
[19] = test system: TK-10; assay: Growth inhibition of human TK10 cells after 48 hrs by SRB assay; assay type: functional; settings: TK-10, 48 h; outline: as §1
[20] = test system: HCT-116; assay: Growth inhibition of human HCT116 cells after 48 hrs by SRB assay; assay type: functional; settings: HCT-116, 48 h; outline: as §2
[21] = test system: MDA-MB-468; assay: Growth inhibition of human MDA-MB-468 cells after 48 hrs by SRB assay; assay type: functional; settings: MDA-MB-468, 48 h; outline: as §2
[22] = test system: SNB-19; assay: Growth inhibition of human SNB19 cells after 48 hrs by SRB assay; assay type: functional; settings: SNB-19, 48 h; outline: as §1
[23] = test system: HL-60; assay: Growth inhibition of human HL60 cells after 48 hrs by SRB assay; assay type: functional; settings: HL-60, 48 h; outline: as §2
[24] = test system: KM12; assay: Growth inhibition of human KM12 cells after 48 hrs by SRB assay; assay type: functional; settings: KM12, 48 h; outline: as §2
[25] = test system: NCI-H23; assay: Growth inhibition of human NCI-H23 cells after 48 hrs by SRB assay; assay type: functional; settings: NCI-H23, 48 h; outline: as §2
[26] = test system: ACHN; assay: Growth inhibition of human ACHN cells after 48 hrs by SRB assay; assay type: functional; outline: as §2
[27] = test system: MDA-MB-435; assay: Growth inhibition of human MDA-MB-435 cells after 48 hrs by SRB assay; assay type: functional; settings: MDA-MB-435, 48 h; outline: as §2
[28] = test system: EKVX; assay: Growth inhibition of human EKVX cells after 48 hrs by SRB assay; assay type: functional; outline: as §2
[29] = test system: T47D; assay: Growth inhibition of human T47D cells after 48 hrs by SRB assay; assay type: functional; outline: as §1
[30] = test system: NCI-H460; assay: Growth inhibition of human NCI-H460 cells after 48 hrs by SRB assay; assay type: functional; settings: NCI-H460, 48 h; outline: as §2
[31] = test system: K562; assay: Growth inhibition of human K562 cells after 48 hrs by SRB assay; assay type: functional; settings: K562, 48 h; outline: as §2
[32] = test system: MOLT-4; assay: Growth inhibition of human MOLT4 cells after 48 hrs by SRB assay; assay type: functional; settings: MOLT-4, 48 h; outline: as §2
[33] = test system: SF-295; assay: Growth inhibition of human SF295 cells after 48 hrs by SRB assay; assay type: functional; settings: SF-295, 48 h; outline: as §2
[34] = test system: SF-268; assay: Growth inhibition of human SF268 cells after 48 hrs by SRB assay; assay type: functional; settings: SF-268, 48 h; outline: as §2
[35] = test system: CCRF-CEM; assay: Growth inhibition of human CCRF-CEM cells after 48 hrs by SRB assay; assay type: functional; outline: as §2
[36] = test system: NCI-H226; assay: Growth inhibition of human NCI-H226 cells after 48 hrs by SRB assay; assay type: functional; settings: NCI-H226, 48 h; outline: as §2
[37] = test system: HT-29; assay: Growth inhibition of human HT-29 cells after 48 hrs by SRB assay; assay type: functional; settings: HT-29, 48 h; outline: as §2
[38] = test system: M14; assay: Growth inhibition of human M14 cells after 48 hrs by SRB assay; assay type: functional; settings: M14, 48 h; outline: as §2
[39] = test system: UO-31; assay: Growth inhibition of human UO31 cells after 48 hrs by SRB assay; assay type: functional; settings: UO-31, 48 h; outline: as §1
[40] = test system: RPMI-8226; assay: Growth inhibition of human RPMI8226 cells after 48 hrs by SRB assay; assay type: functional; settings: RPMI-8226, 48 h; outline: as §2
[41] = test system: NCI/ADR-RES; assay: Growth inhibition of human NCI/ADR-RES cells after 48 hrs by SRB assay; assay type: functional; outline: as §2
[42] = test system: PC-3; assay: Growth inhibition of human PC3 cells after 48 hrs by SRB assay; assay type: functional; settings: PC-3, 48 h; outline: as §2
[43] = test system: MCF7; assay: Growth inhibition of human MCF7 cells after 48 hrs by SRB assay; assay type: functional; settings: MCF7, 48 h; outline: as §2
[44] = Growth inhibition of human Hs 578T cells after 48 hrs by SRB assay; assay type: functional; outline: as §2
[45] = test system: A549; assay: Growth inhibition of human A549 cells after 48 hrs by SRB assay; assay type: functional; settings: A549, 48 h; outline: as §2
[46] = test system: MDA-MB-231; assay: Growth inhibition of human MDA-MB-231 cells after 48 hrs by SRB assay; assay type: functional; settings: MDA-MB-231, 48 h; outline: as §2
[47] = test system: CAKI-1; assay: Growth inhibition of human Caki1 cells after 48 hrs by SRB assay; assay type: functional; settings: CAKI-1, 48 h; outline: as §2
[48] = test system: SF-539; assay: Growth inhibition of human SF539 cells after 48 hrs by SRB assay; assay type: functional; settings: SF-539, 48 h; outline: as §2
[49] = test system: LOX IMVI; assay: Growth inhibition of human LOXIMVI cells after 48 hrs by SRB assay; assay type: functional; outline: as §2
[50] = test system: OVCAR-3; assay: Growth inhibition of human OVCAR3 cells after 48 hrs by SRB assay; assay type: functional; settings: OVCAR-3, 48 h; outline: as §2
[51] = test system: DU-145; assay: Growth inhibition of human DU145 cells after 48 hrs by SRB assay; assay type: functional; settings: DU-145, 48 h; outline: as §2
[52] = test system: HOP-62; assay: Growth inhibition of human HOP62 cells after 48 hrs by SRB assay; assay type: functional; settings: HOP-62, 48 h; outline: as §2
[53] = test system: HCT-15; assay: Growth inhibition of human HCT15 cells after 48 hrs by SRB assay; assay type: functional; settings: HCT-15, 48 h; outline: as §2

SMILES: NC(=O)c1cc(Br)ccc1NC(=O)/C=C/c1ccc(Cl)cc1
inhibition of growth at 10 µM [1]: 22%
IC50 [2]: > 10000 nM

SMILES: Cc1cccc(/C=C/C(=O)Nc2ccc(Br)cc2C(N)=O)c1
inhibition of growth at 10 µM [1]: 43.8%
IC50 [2]: > 10000 nM

SMILES: NC(=O)c1cc(Cl)ccc1NC(=O)/C=C/c1ccc(Cl)cc1
inhibition of growth at 10 µM [1]: 31%
IC50 [2]: > 10000 nM

SMILES: Cc1cccc(/C=C/C(=O)Nc2ccc(Cl)cc2C(N)=O)c1
inhibition of growth at 10 µM [1]: 37.8%
IC50 [2]: > 10000 nM

SMILES: NC(=O)c1cc(Cl)ccc1NC(=O)/C=C/c1cccc(Br)c1
inhibition of growth at 10 µM [1]: 27%
IC50 [2]: > 10000 nM

SMILES: Cc1ccc(/C=C/C(=O)Nc2ccc(Br)cc2C(N)=O)cc1
inhibition of growth at 10 µM [1]: 45.9%
IC50 [2]: > 10000 nM

SMILES: Cc1ccccc1/C=C/C(=O)Nc1ccc(Br)cc1C(N)=O
inhibition of growth at 10 µM [1]: 43.2%
IC50 [2]: > 10000 nM

SMILES: NC(=O)c1cc(Br)ccc1NC(=O)/C=C/c1cccc(Cl)c1
inhibition of growth at 10 µM [1]: 25.5%
IC50 [2]: > 10000 nM

Stronger by IC50 [2], values ahead:

IC50 [2]: 9500 nM
SMILES: Cc1ccccc1/C=C/C(=O)Nc1ccc(Cl)cc1C(N)=O
inhibition of growth at 10 µM [1]: 52.2%

IC50 [2]: 7400 nM
SMILES: NC(=O)c1cc(Cl)ccc1NC(=O)/C=C/c1ccccc1Cl
inhibition of growth at 10 µM [1]: 58%

GI50 [5]: 887 nM
GI50 [6]: 1760 nM
GI50 [7]: 1410 nM
GI50 [8]: 917 nM
GI50 [9]: 1410 nM
GI50 [13]: 435 nM
GI50 [14]: 705 nM
GI50 [15]: 839 nM
GI50 [17]: 2920 nM
GI50 [20]: 663 nM
GI50 [21]: 279 nM
GI50 [23]: 346 nM
GI50 [25]: 1090 nM
GI50 [26]: 3360 nM
GI50 [27]: 231 nM
GI50 [29]: 1570 nM
GI50 [30]: 662 nM
GI50 [31]: 415 nM
GI50 [32]: 1860 nM
GI50 [35]: 429 nM
GI50 [36]: 2610 nM
GI50 [37]: 527 nM
GI50 [40]: 1030 nM
GI50 [42]: 684 nM
GI50 [43]: 569 nM
IC50 [2]: 5000 nM
GI50 [45]: 1020 nM
GI50 [46]: 2190 nM
GI50 [50]: 349 nM
GI50 [51]: 935 nM
GI50 [53]: 1040 nM
SMILES: NC(=O)c1cc(Br)ccc1NC(=O)/C=C/c1ccccc1
GI50 [3]: 2960 nM
GI50 [4]: 1700 nM
GI50 [10]: 782 nM
GI50 [11]: 444 nM
GI50 [12]: 1210 nM
GI50 [16]: 1960 nM
GI50 [18]: 2070 nM
GI50 [19]: 2670 nM
GI50 [22]: 2000 nM
GI50 [24]: 739 nM
inhibition of growth at 10 µM [1]: 62.4%
GI50 [28]: 2410 nM
GI50 [33]: 625 nM
GI50 [34]: 1830 nM
GI50 [38]: 482 nM
GI50 [39]: 1850 nM
GI50 [41]: 400 nM
GI50 [44]: 624 nM
GI50 [47]: 1340 nM
GI50 [48]: 819 nM
GI50 [49]: 3270 nM
GI50 [52]: 1510 nM
